Values joined by “and” are separate entries in the source; they are usually repeats but may differ in a detail not shown here. Identical values can stand only once. Blank lines part the entries; values can stand above or below the compound they belong to.
What was measured:
[1] = target: Delta-type opioid receptor (Rattus norvegicus) (UniProt P33533); test: Inhibition against [3H]D-Ala-deltorphin opioid receptor delta 2 in rat brain membranes at 1 umol/L.; assay type: cell membranes
Procedure, shortened: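 Rat brain membranes (without cerebellum, pons, medulla oblongata); 1 nM [3H]-D-Ala-deltorphine; no preincubation; 50 mM Tris-HCl pH 7.4 with BSA and 4.5 mM MgCl2; 37 °C 90 min; nonspecific binding with 10^-5 M naloxone; triplicate, GF/B filtration, scintillation counting.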

[2] = target: Mu-type opioid receptor (Rattus norvegicus) (UniProt P33535); test: Inhibition against [3H]naloxone opioid receptor mu 1 in rat brain membranes at 1 umol/L.; assay type: cell membranes
Mu-type opioid receptor (Rattus norvegicus), sequence (P33535 whole entry): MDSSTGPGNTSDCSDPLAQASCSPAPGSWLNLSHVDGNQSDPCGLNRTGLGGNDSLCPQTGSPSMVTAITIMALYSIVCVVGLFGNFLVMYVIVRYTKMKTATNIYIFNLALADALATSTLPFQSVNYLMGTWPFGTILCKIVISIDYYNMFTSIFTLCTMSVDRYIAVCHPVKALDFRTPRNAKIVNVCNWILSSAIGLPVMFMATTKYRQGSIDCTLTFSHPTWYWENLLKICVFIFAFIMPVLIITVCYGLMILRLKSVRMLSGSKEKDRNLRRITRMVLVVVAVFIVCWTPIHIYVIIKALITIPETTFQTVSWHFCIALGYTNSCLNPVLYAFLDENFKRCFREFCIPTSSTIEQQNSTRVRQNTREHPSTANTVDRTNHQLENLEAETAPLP
Procedure, shortened: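 Rat brain membranes (without cerebellum); 1 nM [3H]naloxone; preincubation 37 °C 40 min; incubation 50 mM Tris-HCl pH 7.4, 25 °C 30 min; nonspecific binding with 10^-5 M naloxone; triplicate, GF/B filtration, three ice-cold washes, scintillation counting.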

[3] = target: Kappa-type opioid receptor (Rattus norvegicus) (UniProt P34975); test: Inhibition against [3H]-CI 977 rat Opioid receptor kappa 1 at 10 umol/L
Kappa-type opioid receptor (Rattus norvegicus), sequence (P34975 whole entry, looked up): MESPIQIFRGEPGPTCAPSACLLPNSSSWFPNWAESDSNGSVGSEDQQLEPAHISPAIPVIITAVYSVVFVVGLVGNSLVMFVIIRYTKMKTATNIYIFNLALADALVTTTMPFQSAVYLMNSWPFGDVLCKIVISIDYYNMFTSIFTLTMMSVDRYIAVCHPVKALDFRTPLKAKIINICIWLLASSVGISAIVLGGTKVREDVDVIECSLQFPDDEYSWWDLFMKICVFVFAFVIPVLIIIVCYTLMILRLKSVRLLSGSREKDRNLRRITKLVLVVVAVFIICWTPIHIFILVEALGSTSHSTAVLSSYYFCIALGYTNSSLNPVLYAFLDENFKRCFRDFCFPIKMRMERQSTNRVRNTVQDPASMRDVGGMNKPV

[4] = target: T1, Kappa-type opioid receptor (Homo sapiens, UniProt P41145); test: (§1) Inhibition against [3H]diprenorphine human Opioid receptor kappa 1 at 10 umol/L
T1 sequence (P41145 whole entry): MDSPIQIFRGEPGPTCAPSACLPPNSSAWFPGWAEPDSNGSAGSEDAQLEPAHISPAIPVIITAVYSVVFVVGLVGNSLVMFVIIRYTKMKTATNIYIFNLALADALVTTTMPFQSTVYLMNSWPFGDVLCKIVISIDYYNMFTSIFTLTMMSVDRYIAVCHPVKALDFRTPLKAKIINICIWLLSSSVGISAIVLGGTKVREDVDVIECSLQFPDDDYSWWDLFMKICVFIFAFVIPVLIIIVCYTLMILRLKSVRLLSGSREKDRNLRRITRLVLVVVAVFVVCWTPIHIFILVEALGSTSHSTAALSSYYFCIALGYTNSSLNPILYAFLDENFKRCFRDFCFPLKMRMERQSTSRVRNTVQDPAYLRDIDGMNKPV

[5] = target: T1, Kappa-type opioid receptor; test: Inhibition against [3H]diprenorphine human Opioid receptor kappa 1
[6] = target: Delta-type opioid receptor (Rattus norvegicus) (UniProt P33533); test: Inhibition against [3H]DPDPE Opioid receptor delta 1 in rat brain membranes at 1 umol/L; assay type: cell membranes
Procedure, shortened: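 Rat brain membranes (without cerebellum, pons, medulla oblongata); 0.25 nM [3H]Cl-DPDPE; preincubation 25 °C 30 min; 50 mM Tris-HCl pH 7.4 with BSA, 45 μM PMSF, 4.5 mM MgCl2; 25 °C 240 min; nonspecific binding with 10^-3 M naloxone; triplicate, filtration, scintillation counting.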

[7] = target: T1, Kappa-type opioid receptor; test: as §1; remark: listed apart in the source
[8] = Acid dissociation constant was measured in experiment 4; assay type: ADME; conditions: read-out: pKa4
[9] = Acid dissociation constant was measured in experiment 2; assay type: ADME; conditions: read-out: pKa2
[10] = Acid dissociation constant was measured in experiment 3; assay type: ADME; conditions: read-out: pKa3
[11] = Acid dissociation constant was measured in experiment 1; assay type: ADME; conditions: read-out: pKa1
[12] = target: Kappa-type opioid receptor (Mus musculus) (UniProt P33534); test: Antinociceptive activity evaluated against Opioid receptor kappa 1 in mice by writhing test (administered intravenously)
Kappa-type opioid receptor (Mus musculus), sequence (P33534 whole entry): as the sequence (P34975 whole entry, looked up) above, with E11D, A17S, P51S, V308A counted along it
Procedure, shortened: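 Male NMRI mice (31-37 g); writhing induced by ip 0.35 mL of 0.02% phenylquinone; writhes counted 5–20 min after phenylquinone; food and water withdrawn during test; compound given iv; ED50 derived.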

[13] = target: Kappa-type opioid receptor (Mus musculus) (UniProt P33534); test: Antinociceptive activity evaluated against Opioid receptor kappa 1 in mice by tail-flick assay (administered intravenously)
Procedure, shortened: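 Male NMRI mice (23-26 g), group-housed, ~22 °C, 12-h light-dark cycle; food and water withdrawn during testing; compound given iv; tail-flick response; ED50 derived.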

[14] = target: T1, Kappa-type opioid receptor; test: Inhibition against [3H]diprenorphine human Opioid receptor kappa 1 at 10 uM/L
[15] = target: T1, Kappa-type opioid receptor; test: Inhibition against [3H]diprenorphine human Opioid receptor kappa 1 […] at 10 umol/L; assay type: cell membranes

Delta-type opioid receptor (Rattus norvegicus), sequence (P33533 whole entry): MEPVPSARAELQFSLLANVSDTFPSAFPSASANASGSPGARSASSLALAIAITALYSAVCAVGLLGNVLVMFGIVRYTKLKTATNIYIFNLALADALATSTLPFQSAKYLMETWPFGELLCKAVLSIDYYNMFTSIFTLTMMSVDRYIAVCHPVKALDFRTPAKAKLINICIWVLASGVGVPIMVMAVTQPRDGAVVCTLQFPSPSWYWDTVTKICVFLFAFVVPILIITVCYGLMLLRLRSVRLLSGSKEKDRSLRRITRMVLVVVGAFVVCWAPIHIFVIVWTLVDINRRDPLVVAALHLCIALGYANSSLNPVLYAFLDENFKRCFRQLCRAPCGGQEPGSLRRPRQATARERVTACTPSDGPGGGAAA

SMILES: COC(=O)C12CN(C)CC(C(=O)OC)(C1=O)C(c1ccc([N+](=O)[O-])cc1)N(C)C2c1ccc([N+](=O)[O-])cc1 (trans isomer)
inhibition [1]: -4%
inhibition [2]: 4.8%
inhibition [3]: 27.8%

SMILES: COC(=O)C12CN(C)CC(C(=O)OC)(C1=O)C(c1cccnc1)N(C)C2c1cccnc1 (stereo unspecified)
inhibition [1]: 1.1%
inhibition [2]: 30.7%
inhibition [4]: 54.8%

SMILES: COC(=O)C12CN(C)CC(C(=O)OC)(C1=O)C(c1ccc3ccccc3n1)N(C)C2c1ccc2ccccc2n1 (stereo unspecified)
inhibition [1]: 11.8%
inhibition [2]: 36.6%
Ki [5]: 190 nM

SMILES: COC(=O)C12CN(C)CC(C(=O)OC)(C1=O)C(c1ccc(O)cc1)N(C)C2c1ccc(O)cc1 (stereo unspecified)
inhibition [1]: 7.3%
inhibition [2]: 14.2%
inhibition [4]: 8.4%

inhibition [1]: -7.9%
inhibition [6]: 14%
inhibition [4]: 10%
SMILES: COC(=O)C12CN(C)CC(C(=O)OC)(C1=O)C(c1cccc([N+](=O)[O-])c1)N(C)C2c1cccc([N+](=O)[O-])c1 (stereo unspecified)

inhibition [1]: 1.8%
inhibition [4]: 7.8%
SMILES: COC(=O)C12CN(C)CC(C(=O)OC)(C1=O)C(c1cccc3ccccc13)N(C)C2c1cccc2ccccc12 (stereo unspecified)

SMILES: COC(=O)C12CN(C)CC(C(=O)OC)(C1=O)C(c1ccc(F)cc1)N(C)C2c1ccc(F)cc1 (stereo unspecified)
inhibition [1]: 0.4%
inhibition [2]: 10.1%
Ki [7]: 140 nM

SMILES: COC(=O)C12CN(C)CC(C(=O)OC)(C1=O)C(c1cccc(O)c1)N(C)C2c1cccc(O)c1 (stereo unspecified)
pKa [8]: 9.21
inhibition [2]: 35.6%
pKa [9]: 7.97
pKa [10]: 9.12
inhibition [6]: 27%
pKa [11]: 10.3

SMILES: CCOC(=O)C12CN(C)CC(C(=O)OCC)(C1=O)C(c1ccc(Cl)cc1)N(C)C2c1ccc(Cl)cc1 (stereo unspecified)
inhibition [1]: 1.8%
inhibition [2]: -5%
Ki [5]: 1980 nM

SMILES: COC(=O)C12CN(C)CC(C(=O)OC)(C1=O)C(c1ccc(Cl)cc1)N(C)C2c1ccc(Cl)cc1 (stereo unspecified)
inhibition [1]: -2.1%
inhibition [2]: 2.2%
inhibition [4]: 63%

SMILES: COC(=O)C12CN(C)CC(C(=O)OC)(C1=O)C(c1cccc(OC)c1)N(C)C2c1cccc(OC)c1 (stereo unspecified)
inhibition [1]: -1.6%
inhibition [4]: 52.2%

SMILES: COC(=O)C12CN(C)CC(C(=O)OC)(C1=O)C(c1ccccc1F)N(C)C2c1ccccc1F (stereo unspecified)
inhibition [1]: 1.5%
inhibition [2]: -9.2%
inhibition [4]: 47.7%

SMILES: COC(=O)C12CN(C)CC(C(=O)OC)(C1=O)C(c1ccncc1)N(C)C2c1ccncc1 (stereo unspecified)
inhibition [1]: -9%
inhibition [2]: 3.1%
inhibition [4]: 12.5%

SMILES: COC(=O)C12C[N+](C)(C)CC(C(=O)OC)(C1=O)C(c1ccccn1)N(C)C2c1ccccn1 (stereo unspecified)
inhibition [1]: 3.3%
inhibition [2]: 29.2%
inhibition [3]: 96.4%

SMILES: CCOC(=O)C12CN(C)CC(C(=O)OCC)(C1=O)C(c1cccc(O)c1)N(C)C2c1cccc(O)c1 (stereo unspecified)
inhibition [1]: 6.9%
inhibition [2]: 10.5%
inhibition [4]: 92.7%

SMILES: COC(=O)C12CN(C)CC(C(=O)OC)(C1=O)C(c1ccc([N+](=O)[O-])cc1)N(C)C2c1ccc([N+](=O)[O-])cc1 (stereo in doubt)
inhibition [1]: -3.1%
inhibition [2]: 4.6%

inhibition [1]: -1.1%
inhibition [2]: 2.9%
inhibition [4]: 3.4%
SMILES: COC(=O)C12CN(C)CC(C(=O)OC)(C1=O)C(c1ccccc1[N+](=O)[O-])N(C)C2c1ccccc1[N+](=O)[O-] (stereo unspecified)

SMILES: COC(=O)C12CN(C)CC(C(=O)OC)(C1=O)C(c1ccccn1)N(C)C2c1ccccn1 (stereo unspecified)
ED50 [12]: 1.05 mg/kg
inhibition [1]: -5.9% and -6.6%
pKa [8]: 2.03
inhibition [2]: 32.4% and 20% and 37.6%
ED50 [13]: 6.7 mg/kg
pKa [10]: 3.47
inhibition [6]: 5%
inhibition [14]: 61.7%
inhibition [4]: 65% and 62.6%

inhibition [1]: 1.2%
inhibition [2]: -7.1%
inhibition [4]: 25.8%
SMILES: COC(=O)C12CN(C)CC(C(=O)OC)(C1=O)C(c1ccnc3ccccc13)N(C)C2c1ccnc2ccccc12 (stereo unspecified)

SMILES: COC(=O)C12CN(C)CC(C(=O)OC)(C1=O)C(c1ccccc1Cl)N(C)C2c1ccccc1Cl (stereo unspecified)
inhibition [1]: 1.9%
inhibition [2]: 2.7%
inhibition [4]: 65.4%

SMILES: COC(=O)C12CN(C)CC(C(=O)OC)(C1=O)C(c1cccc(F)c1)N(C)C2c1cccc(F)c1 (stereo unspecified)
inhibition [1]: 3.2%
inhibition [2]: 5%
pKa [9]: 10.7
Ki [5]: 26 nM
pKa [11]: 13.1

SMILES: COC(=O)C12CN(C)CC(C(=O)OC)(C1=O)C(c1cccc(Cl)c1)N(C)C2c1cccc(Cl)c1 (stereo unspecified)
inhibition [2]: 8.8%
pKa [9]: 9.51
inhibition [6]: -0.8%
inhibition [15]: 42.3%
pKa [11]: 10.6

SMILES: COC(=O)C12CN(C)CC(C(=O)OC)(C1=O)C(c1cccc(C#N)c1)N(C)C2c1cccc(C#N)c1 (stereo unspecified)
inhibition [1]: 5%
inhibition [2]: 9.3%
inhibition [4]: 35.5%

inhibition [1]: -2.1%
inhibition [4]: 18.6%
SMILES: COC(=O)C12CN(C)CC(C(=O)OC)(C1=O)C(c1ccc3ccccc3c1)N(C)C2c1ccc2ccccc2c1 (stereo unspecified)

SMILES: COC(=O)C12CN(C)CC(C(=O)OC)(C1=O)C(c1ccc(C#N)cc1)N(C)C2c1ccc(C#N)cc1 (stereo unspecified)
inhibition [1]: 3.2%
inhibition [2]: 5.6%
inhibition [4]: 17.2%

SMILES: CN1CC2(C(=O)O)C(=O)C(C(=O)O)(C1)C(c1ccccc1)N(C)C2c1ccccc1 (stereo unspecified)
inhibition [1]: -1.6%
inhibition [2]: 14.5%
inhibition [6]: -0.3%
Ki [7]: 210 nM

SMILES: COC(=O)C12CN(C)CC(C(=O)OC)(C1=O)C(c1ccc(OC)cc1)N(C)C2c1ccc(OC)cc1 (stereo unspecified)
inhibition [1]: 3%
inhibition [2]: 26.5%
pKa [9]: 5.51
Ki [7]: 18 nM
pKa [11]: 9.05

SMILES: CCOC(=O)C12CN(C)CC(C(=O)OCC)(C1=O)C(c1cccc([N+](=O)[O-])c1)N(C)C2c1cccc([N+](=O)[O-])c1 (stereo unspecified)
inhibition [1]: 6.1%
inhibition [2]: 2.3%
inhibition [3]: 5.9%

SMILES: COC(=O)C12CN(C)CC(C(=O)OC)(C1=O)C(c1ccc(Cl)c(Cl)c1)N(C)C2c1ccc(Cl)c(Cl)c1 (stereo unspecified)
inhibition [1]: -5.3%
inhibition [2]: 6.1%
inhibition [4]: 38.9%

SMILES: COC(=O)C12CN(C)CC(C(=O)OC)(C1=O)C(c1cccc(C)c1)N(C)C2c1cccc(C)c1 (stereo unspecified)
inhibition [2]: -5.9%
inhibition [6]: 3.4%

— ChEMBL document CHEMBL1133681, “Synthesis and opioid receptor affinity of a series of 2, 4-diaryl-substituted 3,7-diazabicylononanones” (J Med Chem, 2000)
